Experimental findings from ChEMBL document CHEMBL4043093, “2-Oxo-3, 4-dihydropyrimido[4, 5-d]pyrimidinyl derivatives as new irreversible pan fibroblast growth factor receptor (FGFR) inhibitors” (Eur J Med Chem, 2017) are described below.

In experiment [1] the target is Serine/threonine-protein kinase 3 (Homo sapiens) (UniProt Q13188). Put plainly: Inhibition of wild-type human partial length MST2 (D17 to E318 residues) expressed in Escherichia coli BL21 assessed as residual activity at 1000 nM after 30 mins by Kinomescan method relative to control.
Sequence of Serine/threonine-protein kinase 3 (Homo sapiens) (Q13188 whole entry, the tested form may be a part): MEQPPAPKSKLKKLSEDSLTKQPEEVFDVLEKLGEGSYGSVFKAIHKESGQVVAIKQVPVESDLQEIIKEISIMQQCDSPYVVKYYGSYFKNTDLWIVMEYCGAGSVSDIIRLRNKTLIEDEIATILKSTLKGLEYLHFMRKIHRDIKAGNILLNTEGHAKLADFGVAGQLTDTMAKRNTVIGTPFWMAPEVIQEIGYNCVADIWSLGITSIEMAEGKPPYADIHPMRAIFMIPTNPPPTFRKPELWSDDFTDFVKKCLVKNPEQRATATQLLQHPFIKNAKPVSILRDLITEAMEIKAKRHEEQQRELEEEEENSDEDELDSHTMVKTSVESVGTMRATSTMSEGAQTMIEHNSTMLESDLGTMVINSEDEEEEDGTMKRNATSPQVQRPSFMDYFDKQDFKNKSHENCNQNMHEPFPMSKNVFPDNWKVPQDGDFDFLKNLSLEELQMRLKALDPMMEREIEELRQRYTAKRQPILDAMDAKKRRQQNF
Experiment [2] deals with Dual specificity testis-specific protein kinase 1 (Homo sapiens) (UniProt Q15569). Put plainly: Inhibition of wild-type human full length TESK1 (R37 to S626 residues) expressed in Escherichia coli BL21 assessed as residual activity at 1000 nM after 30 mins by Kinomescan method relative to control.
Sequence of Dual specificity testis-specific protein kinase 1 (Homo sapiens) (Q15569 whole entry, looked up, the tested form may be a part): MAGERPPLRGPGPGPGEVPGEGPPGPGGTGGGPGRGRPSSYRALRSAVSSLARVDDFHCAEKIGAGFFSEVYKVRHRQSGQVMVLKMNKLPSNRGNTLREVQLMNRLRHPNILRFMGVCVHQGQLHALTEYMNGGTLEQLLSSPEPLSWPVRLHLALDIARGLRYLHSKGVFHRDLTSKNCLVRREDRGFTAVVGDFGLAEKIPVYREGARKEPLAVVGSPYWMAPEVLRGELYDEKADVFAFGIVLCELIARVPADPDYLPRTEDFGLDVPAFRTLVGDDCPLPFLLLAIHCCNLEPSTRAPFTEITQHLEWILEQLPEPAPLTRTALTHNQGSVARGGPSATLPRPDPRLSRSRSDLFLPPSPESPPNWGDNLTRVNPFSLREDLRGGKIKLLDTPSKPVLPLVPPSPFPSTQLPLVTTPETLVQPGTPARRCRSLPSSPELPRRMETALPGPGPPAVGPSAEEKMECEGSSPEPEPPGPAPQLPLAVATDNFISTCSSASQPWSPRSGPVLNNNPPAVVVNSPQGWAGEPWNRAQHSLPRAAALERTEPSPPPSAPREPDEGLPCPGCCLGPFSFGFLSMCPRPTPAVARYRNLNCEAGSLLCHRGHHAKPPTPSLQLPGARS
Experiment [3] deals with Receptor-type tyrosine-protein kinase FLT3 (Homo sapiens), P36888 [K663Q]. Description: Inhibition of human partial length FLT3 K663Q mutant (V592 to Y969 residues) expressed in Escherichia coli BL21 assessed as residual activity at 1000 nM after 30 mins by Kinomescan method relative to control. In a few lines: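 KINOMEscan binding panel of 456 kinases, with the test compound at a single concentration of 1 µM. Read-out is Percent Control.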

Experiment [4] concerns the target Tyrosine-protein kinase Blk (Homo sapiens) (UniProt P51451). Put plainly: Inhibition of wild-type human partial length BLK (G211 to L503 residues) expressed in Escherichia coli BL21 assessed as residual activity at 1000 nM after 30 mins by Kinomescan method relative to control.

Sequence of Tyrosine-protein kinase Blk (Homo sapiens) (P51451 2-505 limits assumed): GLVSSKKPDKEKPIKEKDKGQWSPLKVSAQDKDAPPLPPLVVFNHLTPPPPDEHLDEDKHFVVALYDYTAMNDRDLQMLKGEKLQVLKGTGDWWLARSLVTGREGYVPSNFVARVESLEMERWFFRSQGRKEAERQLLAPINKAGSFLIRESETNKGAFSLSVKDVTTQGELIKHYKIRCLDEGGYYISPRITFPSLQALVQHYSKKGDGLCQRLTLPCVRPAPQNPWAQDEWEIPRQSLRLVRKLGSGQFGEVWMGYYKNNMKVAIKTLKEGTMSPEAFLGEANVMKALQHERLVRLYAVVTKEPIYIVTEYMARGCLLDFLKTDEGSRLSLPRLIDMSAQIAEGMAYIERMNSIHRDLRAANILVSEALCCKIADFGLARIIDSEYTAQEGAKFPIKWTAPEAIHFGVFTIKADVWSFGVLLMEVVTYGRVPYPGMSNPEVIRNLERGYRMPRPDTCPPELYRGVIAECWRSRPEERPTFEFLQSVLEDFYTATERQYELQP

With `COc1cc(OC)c(Cl)c(N2Cc3cnc(Nc4ccc(F)cc4)nc3N(C3CCN(C(=O)/C=C/CN(C)C)CC3)C2=O)c1Cl`, the Activity in experiment [1] was found to be 64%; in experiment [2], 82%; in experiment [3] it was 100%; in experiment [4], 0.6%.
